This is an account of results in ChEMBL document CHEMBL4732180, “Discovery of novel positive allosteric modulators of the α7 nicotinic acetylcholine receptor: Scaffold hopping approach” (Eur J Med Chem, 2021).

The nature of data set [1]: AUC (0 to 5 hrs) in Wistar rat plasma at 3 mg/kg, iv up to 5 hrs by HPLC-MS/MS analysis. In kind it is ADME, organism-based. Further details: route intravenous, dose 3 mg/kg, time <=5.
Data set [2] is described as follows: Intrinsic clearance in mouse liver microsome at 1 to […] up to 40 mins. The conditions noted are these: liver microsomes, dose 1-2.5 µM, read-out: CLH. In kind it is ADME. (In general: Liver microsomes are vesicles of endoplasmic reticulum, rich in cytochrome P450 enzymes.)
Data set [3] can be described thus: AUC (0 to 5 hrs) in Wistar rat plasma at 3 mg/kg, po up to 5 hrs by HPLC-MS/MS analysis. In kind it is ADME, organism-based. Also on record: route oral, dose 3 mg/kg, time <=5.
A short description of data set [4]: Tmax in Wistar rat brain at 3 mg/kg, po up to 5 hrs by HPLC-MS/MS analysis. It counts as ADME, organism-based.
Data set [5] is described as follows: Volume of distribution in Wistar rat plasma at 3 mg/kg, iv up to 5 hrs by HPLC-MS/MS analysis. It counts as ADME, organism-based.
Data set [6] can be described thus: Tmax in Wistar rat plasma at 3 mg/kg, po up to 5 hrs by HPLC-MS/MS analysis. In kind it is ADME, organism-based.
Data set [7] in a line: Half life in Wistar rat plasma at 3 mg/kg, iv up to 5 hrs by HPLC-MS/MS analysis. It counts as ADME, organism-based.
The nature of data set [8]: Intrinsic clearance in human liver microsome at 1 to […] up to 40 mins. The conditions noted are these: liver microsomes, dose 1-2.5 µM, read-out: CLH. In kind it is ADME.
A short description of data set [9]: Lipophilicity, logP of compound. It counts as physicochemical. To be noted: octanol/water.
Data set [10] in a line: AUC (0 to 5 hrs) in Wistar rat brain at 3 mg/kg, po up to 5 hrs by HPLC-MS/MS analysis. It counts as ADME, organism-based. Further details: route oral, dose 3 mg/kg, time <=5.
Data set [11] is described as follows: Clearance in Wistar rat plasma at 3 mg/kg, iv up to 5 hrs by HPLC-MS/MS analysis. In kind it is ADME, organism-based.
Data set [12] is described as follows: Intrinsic clearance in rat liver microsome at 1 to […] up to 40 mins. It counts as ADME. To be noted: liver microsomes, dose 1-2.5 µM, read-out: CLH.
The nature of data set [13]: Cmax in Wistar rat plasma at 3 mg/kg, po up to 5 hrs by HPLC-MS/MS analysis. In kind it is ADME, organism-based. Further details: route oral, dose 3 mg/kg, time <=5.
The nature of data set [14]: Cmax in Wistar rat brain at 3 mg/kg, po up to 5 hrs by HPLC-MS/MS analysis. In kind it is ADME, organism-based. Further details: route oral, dose 3 mg/kg, time <=5.
Data set [15] in a line: Apparent permeability across apical to basolateral side in vinblastine-treated human Caco2 cells at 10 uM after 180 mins by HPLC or UHPLC-MS/MS analysis. It counts as ADME. The conditions noted are these: Caco-2. The essentials: (§1)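 Vinblastine-selected Caco-2 (VB-Caco-2) monolayers with high P-gp expression. Compound at 1 or 10 µM, measured apical-to-basolateral and basolateral-to-apical in HBSS with 25 mM HEPES. pH 7.4 on both sides, 37 °C, 120 rpm shaking, up to 180 min with compound-specific duration. Quantified by HPLC or UHPLC-MS/MS; PDR = Papp B-A / Papp A-B.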
A general note: Caco-2 cells form a polarised layer with tight junctions and transporters.

Data set [16] can be described thus: Apparent permeability across apical to basolateral side in vinblastine-treated human Caco2 cells at 1 uM after 180 mins by HPLC or UHPLC-MS/MS analysis. In kind it is ADME. The conditions noted are these: Caco-2. In outline: as §1

In the case of `NS(=O)(=O)c1ccc(-c2cc(C(=O)N3CC4CC4C3)nn2-c2ccc(Cl)cc2)cc1` (stereo not given), the AUC(0-t) in data set [1] came out at 3490 ng·h/mL; in data set [3] it was 134 ng·h/mL; in data set [10], 158 ng·h/mL. For the same compound, the microsomal CLint at […] is 5 µL/min/mg in data set [2], 4 µL/min/mg in [8] and 10 µL/min/mg in data set [12]. Besides, the Tmax in data set [4] and in data set [6] was 2 h in each case. Moreover, the Vd in data set [5] worked out at 1.17 L/kg. The compound further had a half-life in data set [7] of 0.97 h. The logP in [9] came out at 3.1. Further, the clearance in [11] was 14.1 mL/min/kg. In addition, the results for the Cmax in [13] and in data set [14] were 31.6 ng/mL and 36.8 ng/mL, respectively. The Papp A→B at 3 h, 10 µM in data set [15] worked out at 18 ×10⁻⁶ cm/s.
As to `CCC(=O)c1cc(-c2ccc(S(N)(=O)=O)cc2)n(-c2ccc(Cl)cc2)n1`, the microsomal CLint at […] in data set [2] amounted to 16 µL/min/mg; in data set [8] it was 18 µL/min/mg; in [12], 20 µL/min/mg. In data set [9], this compound gave a logP of 3.8. Further, the Papp A→B at 3 h, 10 µM in data set [15] was found to be 20 ×10⁻⁶ cm/s.
For `CCC(=O)c1cc(-c2ccc(Cl)cc2)n(-c2ccc(S(N)(=O)=O)cc2)c1C`, the microsomal CLint at […] in data set [2] stood at 26 µL/min/mg; in data set [8], 3 µL/min/mg; in [12] it was 10 µL/min/mg. For the same compound, the Papp A→B at 3 h, 1 µM in [16] is 9 ×10⁻⁶ cm/s. The compound further registered a logP in [9] of 4.7.

By AUC(0-t) is commonly meant the area under the concentration-time curve up to a stated or last time point. For orientation: Tmax means the time from dosing to the highest level. One may read the Vd as a proportionality between amount in the body and measured concentration, not a real space. A low value points to little distribution into tissue. For orientation: half-life means the time in which the quantity being followed falls by half. A lower half-life goes with fast loss. The logP is the decadic logarithm of the partition coefficient of the neutral form, usually between octanol and water. Higher therefore signals a more lipophilic compound. By clearance is commonly meant the rate of elimination divided by the concentration. Read a low clearance as a low capacity for elimination. Usually Cmax stands for the maximum level reached in the sampled fluid or tissue. What is called Papp A→B is the apparent permeability from the apical to the basolateral side of a cell layer.
